Square brackets hold non-standard residues; d marks the D form. Ends that are not written are not given here. * marks the point of attachment. MethylRed = CN(C)c1ccc(/N=N/c2ccccc2C(=O)*)cc1; Dnp = O=[N+]([O-])c1ccc(*)c([N+](=O)[O-])c1; AFC = O=c1cc(C(F)(F)F)c2ccc(N*)cc2o1; Mca = COc1ccc2c(CC(=O)*)cc(=O)oc2c1; Ahx = NCCCCCC(=O)O
Key:
[1] = molecular target: T1, recombinant human caspase-7 (Homo sapiens, UniProt P55210); assay: Kinetic assay; format: biochemical; conditions: caspase-7 15 nM; pH 7.5 caspase buffer; n = 3
T1 sequence (P55210 24-198 limits assumed): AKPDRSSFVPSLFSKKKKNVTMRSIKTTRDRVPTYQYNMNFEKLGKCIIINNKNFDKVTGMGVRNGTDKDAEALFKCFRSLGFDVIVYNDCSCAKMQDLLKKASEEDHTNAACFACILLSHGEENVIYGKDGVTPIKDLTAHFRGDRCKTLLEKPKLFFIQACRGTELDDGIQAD
T1 sequence (P55210 207-303 limits assumed): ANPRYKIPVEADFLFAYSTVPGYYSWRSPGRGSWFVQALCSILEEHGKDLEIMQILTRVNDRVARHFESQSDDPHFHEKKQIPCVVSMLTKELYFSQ
Method in brief: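 Human recombinant enzyme was incubated with internally quenched FRET substrates, FAM-Ahx-Asp-Glu-X2-Asp-X1′-(Ahx)-Lys(MR)-NH2. X2 was Val or Pro; X1′ was Gly, Ala, Ser or absent. The donor was 5(6)-carboxyfluorescein (Ex/Em 492/517 nm) and the quencher methyl red. Cleavage between Asp and X1′ relieves quenching. KM and kcat were determined for each substrate, and catalytic efficiency taken as kcat/KM.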

caspase-3 = assay: Screen of time-dependent fluorescence activation with caspase-3; format: biochemical, human; conditions: caspase-3 15 nM; for Activation with caspase-3 in preliminary screen (in words): substrate 2.5, 5 and 10 μM, 0-40 min, n = 3 (Fig. S1)
[2] = molecular target: T2, human recombinant caspase-7 (human) (UniProt P55210)
T2 sequence: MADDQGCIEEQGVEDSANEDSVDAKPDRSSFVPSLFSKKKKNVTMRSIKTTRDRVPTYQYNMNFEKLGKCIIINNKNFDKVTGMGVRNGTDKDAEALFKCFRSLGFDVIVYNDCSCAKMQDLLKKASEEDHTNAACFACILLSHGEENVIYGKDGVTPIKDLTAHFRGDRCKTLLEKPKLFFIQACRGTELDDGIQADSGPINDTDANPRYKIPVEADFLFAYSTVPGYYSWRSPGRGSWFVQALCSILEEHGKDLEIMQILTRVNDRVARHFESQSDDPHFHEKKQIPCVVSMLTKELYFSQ

[3] = molecular target: T3, human recombinant caspase-3 (human) (UniProt P42574)
T3 sequence: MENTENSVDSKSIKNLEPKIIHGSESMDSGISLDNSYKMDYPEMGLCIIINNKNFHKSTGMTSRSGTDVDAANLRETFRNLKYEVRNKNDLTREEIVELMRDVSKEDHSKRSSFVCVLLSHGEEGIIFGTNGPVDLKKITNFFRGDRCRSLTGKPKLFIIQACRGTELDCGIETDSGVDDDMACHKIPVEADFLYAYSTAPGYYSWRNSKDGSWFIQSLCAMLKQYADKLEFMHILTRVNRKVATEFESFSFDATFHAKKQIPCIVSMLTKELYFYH

For “Ac-Asp-Glu-Val-Asp-AFC [reference compound]”, the “Caspase-7 k cat/K M (catalytic efficiency)” value (“Caspase-7 k cat/K M” for short) [1] was 1.1 μM^–1 min^–1.

In the case of “MCA-Asp-Glu-Val-Asp-Ala-Pro-Lys-DNP [reference compound]”, the “Caspase-7 k cat/K M” value [1] is reported as 0.4 μM^–1 min^–1.

For “Substrate 1: FRET substrate FAM-Ahx-Asp-Glu-X2-Asp-X1′-spacer-Lys(MR)-NH2; X2 Val, X1′ Gly, no spacer ({5(6)‑carboxyfluorescein-Ahx}-DEVDGK(MethylRed)-NH2)”, the “Caspase-7 k cat/K M” value [1] was 8.6 μM^–1 min^–1.

For “Substrate 2: FRET substrate of the template; X2 Pro, X1′ Ala, no spacer ({5(6)‑carboxyfluorescein-Ahx}-DEPDAK(MethylRed)-NH2)”, the “Activation with caspase-3 in preliminary screen (in words)” value (from here on “Activation”) (caspase-3) was “reduced activation”.

For “Substrate 3: FRET substrate of the template; X2 Pro, X1′ Ser, no spacer ({5(6)‑carboxyfluorescein-Ahx}-DEPDSK(MethylRed)-NH2)”, the “Activation” value (caspase-3) was “reduced activation”.

“Substrate 4: FRET substrate of the template; X2 Val, no X1′, spacer Ahx ({5(6)‑carboxyfluorescein-Ahx}-DEVD[Ahx]K(MethylRed)-NH2)” was tested, and the “Caspase-7 k cat/K M” value [1] was 3.4 μM^–1 min^–1.

With “Substrate 5: FRET substrate of the template; X2 Pro, no X1′, spacer Ahx ({5(6)‑carboxyfluorescein-Ahx}-DEPD[Ahx]K(MethylRed)-NH2)” the “Caspase-7 k cat/K M” value [1] was 3.5 μM^–1 min^–1.

With “Substrate 6: FRET substrate of the template; X2 Pro, X1′ Gly, spacer Ahx ({5(6)‑carboxyfluorescein-Ahx}-DEPDG[Ahx]K(MethylRed)-NH2)” the “Caspase-7 k cat/K M” value [1] was 8.4 μM^–1 min^–1.

With “Substrate 7: FRET substrate of the template; X2 Val, X1′ Gly, spacer Ahx ({5(6)‑carboxyfluorescein-Ahx}-DEVDG[Ahx]K(MethylRed)-NH2)” the “Caspase-7 k cat/K M” value [1] was 3.9 μM^–1 min^–1.

With “Substrate 8: FRET substrate of the template; X2 Pro, X1′ Ala, spacer Ahx ({5(6)‑carboxyfluorescein-Ahx}-DEPDA[Ahx]K(MethylRed)-NH2)” the “Caspase-7 k cat/K M” value [1] was 0.14 μM^–1 min^–1 and the “Activation” value (caspase-3) was “activity was restored”.

In the case of “Substrate 9: FRET substrate of the template; X2 Val, X1′ Ala, spacer Ahx ({5(6)‑carboxyfluorescein-Ahx}-DEVDA[Ahx]K(MethylRed)-NH2)”, the “Caspase-7 k cat/K M” value [1] is reported as 3.2 μM^–1 min^–1 and the “Fold higher increase in fluorescence than Ac-Asp-Glu-Val-Asp-AFC (AFC)” value (caspase-3; all substrates at 20 μM, n = 3 (Fig. S2)) is reported as 3 fold.

“Substrate 10: FRET substrate of the template; X2 Pro, X1′ Ser, spacer Ahx ({5(6)‑carboxyfluorescein-Ahx}-DEPDS[Ahx]K(MethylRed)-NH2)” was tested, and the “Caspase-7 k cat/K M” value [1] was 0.5 μM^–1 min^–1 and the “Activation” value (caspase-3) was “activity was restored”.

“Substrate 11: FRET substrate of the template; X2 Val, X1′ Ser, spacer Ahx ({5(6)‑carboxyfluorescein-Ahx}-DEVDS[Ahx]K(MethylRed)-NH2)” was tested, and the “Caspase-7 k cat/K M” value [1] was 2.4 μM^–1 min^–1.

In the case of Ac-DEVD-{AFC} [Ac-Asp-Glu-Val-Asp-AFC], the K M (μM) of cleavage of the fluorogenic substrate by caspase-7 [2] is reported as 10.8 µM and the K M (μM) of cleavage of the fluorogenic substrate by caspase-3 [3] is reported as 9.8 µM.

Work on Mca-DEVDAPK(Dnp) [MCA-Asp-Glu-Val-Asp-Ala-Pro-Lys-DNP] yielded a K M (μM) of cleavage of the fluorogenic substrate by caspase-7 [2] of 15.1 µM and a K M (μM) of cleavage of the fluorogenic substrate by caspase-3 [3] of 13.5 µM.

Reference: paper PMC4763880 (Molecular Biosystems, 2016)
